This is a sample that favours compounds with a hit; in the whole collection about 0.48% have one here.
Rce1 inh – yeast Rce1p protease inhibitors, primary screen, biochemical, fluorescence, cell-free homogeneous | yeast membranes, quenched prenylated peptide cleavage fluorescence | CAAX prenyl protease 2 (Saccharomyces cerevisiae (strain ATCC 204508 / S288c)), Q03530 | 290,000 tested, 0.27% active | AID 2563, 2010 | calls only;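 active means fall in fluorescence gain of 50% or more versus controls, with final raw signal at or below 3038400; inconclusive means same 50% fall but final raw signal above 3038400; inactive means fall in fluorescence gain under 50%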
Target sequence (Q03530 whole entry, looked up): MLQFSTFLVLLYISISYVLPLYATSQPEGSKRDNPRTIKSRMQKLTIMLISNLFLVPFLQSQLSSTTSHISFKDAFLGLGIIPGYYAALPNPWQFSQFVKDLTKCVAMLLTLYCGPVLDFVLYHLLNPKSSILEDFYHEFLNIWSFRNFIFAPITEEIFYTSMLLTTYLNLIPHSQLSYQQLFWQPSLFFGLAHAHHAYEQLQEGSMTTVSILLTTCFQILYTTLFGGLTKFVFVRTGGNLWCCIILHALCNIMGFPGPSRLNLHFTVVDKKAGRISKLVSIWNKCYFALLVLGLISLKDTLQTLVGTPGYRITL
PolyA inh – polyadenylation inhibitors in yeast reporter cells, primary screen, luminescence, S. cerevisiae; S. cerevisiae SKY197-pL101 polyadenylation reporter, beta-gal luminescence; efflux-impaired pdr1/pdr3 knockout yeast; score 100 = 6 SD above DMSO; activity score, % at 12 µM; 300,000 tested, 0.02% active; AID 1875, 2009;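 active means lowest replicate activity score at least 50, where 100 means six control SD above control mean; inconclusive means lowest score under 50 but half or more replicates reach 50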;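 further: yeast exposed to compound for 9 h at 30 °C; higher score means more reporter readthrough which indicates perturbed polyadenylation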
procasp7 counter – procaspase-7 activators, primary screen, counter-screen for procaspase-3 activator project, biochemical, absorbance, HTS, human | AID 463210, 2010 | 330,000 tested, 0.093% active | activation, % at 8.5 µM | recombinant procaspase-7, Ac-DEVD-pNA absorbance 405 nm; D23A/D198A/D206A triple mutant, cannot self-cleave; scale: DMSO 0, 5 µM enzyme 100 | Caspase-7 (Homo sapiens), P55210;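 active means percent activation above the screen-wide mean plus 3 SD, cut at about 25% in these data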
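Test system: Procaspase-7 triple mutant (PC-7 D3A). Also added: Ac-DEVD-pNA substrate, 400 µM as added. Schedule: 1 h enzyme–compound preincubation and 2 h substrate reaction, both 25 °C. Signal: p-Nitroaniline absorbance at 405 nm, read at 0 and 120 min. Control set: low DMSO alone, high DMSO plus 5 µM PC-7.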
proCasp3 act – activators of human procaspase-3 D3A mutant, primary screen, biochemical, absorbance, PC-3 D3A mutant, single concentration | Caspase-3 (Homo sapiens), P42574 | recombinant procaspase-3 D3A, Ac-DEVD-pNA absorbance 405 nm | activation, % at 8.5 µM | 330,000 tested, 0.11% active;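 active means activation above the mean of all tested compounds plus 3 SD, cut at about 21% in these data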
Target sequence (P42574 whole entry D9A/D28A/D175A): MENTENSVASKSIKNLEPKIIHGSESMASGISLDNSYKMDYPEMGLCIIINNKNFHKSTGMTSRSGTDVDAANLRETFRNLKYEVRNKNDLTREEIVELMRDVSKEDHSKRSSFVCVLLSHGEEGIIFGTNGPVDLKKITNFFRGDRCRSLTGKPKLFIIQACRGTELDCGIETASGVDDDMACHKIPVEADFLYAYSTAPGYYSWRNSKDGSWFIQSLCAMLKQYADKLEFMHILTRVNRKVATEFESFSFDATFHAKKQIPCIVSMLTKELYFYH
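material = Procaspase-3 D3A mutant | probe or stimulus = Ac-DEVD-pNA | compound = single dose, 8.5 µM nominal compound, 0.8% DMSO | timing = 1 h preincubation, 2 h reaction | measured by = 405 nm absorbance of p-nitroaniline, reads at 0 and 120 min | benchmarks = DMSO-only low control, 5 µM PC-3 D3A high control | repeats = singlicate, each compound tested once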
Bfl-1 A1 inh – caspase 3/7 activation in MEF A1-2A-BIM cells, primary screen, A1 inhibitor project, cell-based, luminescence, HTS; Caspase-Glo 3/7 luminescence, 3 h; percent of clofoctol response, vehicle zero; caspase activation, % (no concentration beside the values); 330,000 tested, 0.066% active;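 active means over half of replicate activation scores above 10%, or exactly half above 10 with the replicate mean above 10; inconclusive means replicate mean below 10 yet half the replicates above 10; inactive means over half of replicates below 10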
PC3 D3A act – procaspase-3 activators, counter-screen for dual procaspase-3/7 activator project, biochemical, absorbance, PC-3 D3A mutant, human; activation, % at 8.5 µM; 290 tested, under 10 active; AID 493114, 2011; shares compounds with procasp7 counter; recombinant PC-3 D3A, Ac-DEVD-pNA absorbance 405 nm; aspartates 9, 28, 175 changed to alanine; 100% = enzyme control;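 active means mean percent activation across triplicates above a set limit taken from the earlier primary procaspase-3 screen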
Procasp7 act – activation of procaspase-7 enzyme – biochemical, absorbance, human, dual procaspase-3/-7 activator project, confirmation. shares compounds with procasp7 counter. recombinant procaspase-7, Ac-DEVD-pNA absorbance 405 nm; D23A/D198A/D206A mutant that cannot self-cleave. activation, % at 8.5 µM. 290 tested, under 10 active. AID 493115, 2011;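 active means mean activation above a set limit carried over from the earlier primary screen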
Of the large screens only hits and unclear results are named; the others gave an inactive call (follow-up assays come after a bar, where shown).

Cc1cc(C)c(OCCNC(=O)c2ccccc2Sc2ccccc2C#N)c(C)c1	none
COc1cc2c(cc1OC)C(C)N(C(=O)c1cc3c(s1)-c1ccccc1OC3)CC2 (centres undefined)	procasp7 counter 37, proCasp3 act 26, Bfl-1 A1 inh inconclusive | PC3 D3A act inactive | Procasp7 act inactive
Cc1c(Cc2ccccc2)c(=O)oc2c(O)c(O)ccc12	none (no result: procasp7 counter, proCasp3 act, Bfl-1 A1 inh)
N#CC(C(=O)C12CC3CC(CC(C3)C1)C2)c1nc2ccccc2[nH]1 (centres undefined)	none
COC(=O)c1ccc(CNC(=O)Cn2cnc(C(=O)Nc3ccc(C)c(C)c3)n2)cc1	none (no result: Rce1 inh, PolyA inh, Bfl-1 A1 inh)
COc1ccc(C2C3=C(CC(C)(C)CC3=O)Nc3c2c(=O)[nH]c(=O)n3Cc2ccccc2)cc1 (centres undefined)	procasp7 counter 29 | PC3 D3A act inactive | Procasp7 act inactive
COCc1cc(C)nc2sc(C(=O)Nc3ccccc3Br)c(N)c12	procasp7 counter 36 (no result: Rce1 inh) | PC3 D3A act inactive | Procasp7 act inactive
O=C(C[C@@H]1C/C=C\CC[C@@H](Cc2ccc(F)cc2)C(=O)OC[C@@H]2CCCN2C1=O)N[C@H](CO)Cc1ccccc1	none (no result: Rce1 inh, PolyA inh, Bfl-1 A1 inh)
COc1ccc(-c2cc(C(=O)OC3CCOC3=O)c3ccccc3n2)cc1OC (centres undefined)	procasp7 counter 28, proCasp3 act 27 | PC3 D3A act inactive | Procasp7 act inactive
COc1ccc2nc(NC(=O)c3sc4nc(C)cc(C)c4c3N)sc2c1	procasp7 counter 71 | PC3 D3A act inactive | Procasp7 act inactive
CCOc1ccc(-n2c(SCC(=O)Nc3ccc(OC)cc3)nc3c(c2=O)SCC3)cc1	procasp7 counter 67.5 | PC3 D3A act inactive | Procasp7 act inactive
O=C(O)C1Sc2[nH]c(=O)sc2C2c3cc(Cl)ccc3OC(=O)C12 (centres undefined)	none
CC(C)C[C@H](NC(=O)c1nc[nH]c1C(=O)N1CCN(c2ccccc2)CC1)C(=O)OCc1ccccc1	none
OC[C@@H]1[C@@H](c2ccccc2)C(c2cccc(Cl)c2)=NN1c1ccccc1	none (no result: Rce1 inh, PolyA inh, Bfl-1 A1 inh)
COCc1nnc(NC(=O)CCSc2ccccc2)s1	procasp7 counter 27 | PC3 D3A act inactive | Procasp7 act inactive
N#Cc1c(N)n(C2CCCCC2)c2nc3ccccc3nc12	procasp7 counter 62 | PC3 D3A act inactive | Procasp7 act inactive
COc1ccc(C2C3=C(CC(C)(C)CC3=O)Nc3c2c(=O)[nH]c(=O)n3Cc2ccccc2)cc1OC (centres undefined)	procasp7 counter 26 | PC3 D3A act inactive | Procasp7 act inactive
CC1(C)OC(=O)N(c2ccccc2)C12C=Cc1c(ccc3ccccc13)O2 (centres undefined)	none
Cc1cc(=O)oc2cc(OCC(=O)Nc3ccccc3C(N)=O)c(Cl)cc12	none
Cn1c(=NC(=O)CS(=O)(=O)c2ccccc2)sc2ccccc21	none
COc1c(CC=C(C)C)c(O)cc2oc(=O)c3c4ccc(O)cc4oc3c12	procasp7 counter 27, proCasp3 act 27 | PC3 D3A act inactive | Procasp7 act inactive
C=CCNc1nc(N)c(C(=C(C#N)C#N)c2ccc(Br)cc2)s1	procasp7 counter 105 | PC3 D3A act inactive | Procasp7 act inactive
O=[N+]([O-])c1ccc(N/N=C/c2cn(-c3ccccc3)nc2-c2ccccc2)cc1	none
COc1ccc(S(=O)(=O)N2CCN(C(=O)COc3ccc(C)c(C)c3)CC2)cc1OC	procasp7 counter 39 | PC3 D3A act inactive | Procasp7 act inactive
Cc1c(Cc2ccccc2)c(=O)oc2cc(O)ccc12	Rce1 inh inconclusive, procasp7 counter 27, proCasp3 act 25 | PC3 D3A act inactive | Procasp7 act inactive
COC(=O)C1C(O)=C(C=Nc2ccc(N)cc2)C(=O)CC1(C)C (centres undefined)	procasp7 counter 35.9 | PC3 D3A act inactive | Procasp7 act inactive
COc1cc(/C=C/c2cccc[n+]2C)ccc1OCC(=O)Nc1ccccc1C	none
O=C(CN1CCOCC1)N/N=C/c1ccc(-c2cccc(Cl)c2Cl)o1	none
CCOC(=O)c1nc(Nc2cc(Cl)ccc2OC)c2ccccc2n1	procasp7 counter 26 | PC3 D3A act inactive | Procasp7 act inactive
Cc1cc(C(=O)NCc2ccc(F)cc2)n(-c2ccccc2)n1	none
O=C(O)CCC1c2cc3c4cc2OC2Oc5cc6c(cc51)C(CCC(=O)O)c1cc5c7cc1OC(O6)c1cc6cc(c1)Oc1cc(cc(C(=O)O)c1)Oc1cc8cc(c1)C(Oc1cc(c(cc1C5CCC(=O)O)C3CCC(=O)O)OC(O4)c1cc(cc(c1)Oc1cc(cc(C(=O)O)c1)O8)Oc1cc(cc(C(=O)O)c1)Oc1cc(cc2c1)Oc1cc(cc(C(=O)O)c1)O6)O7 (centres undefined)	none
CCOC(=O)C1=C(C)NC(=O)NC1c1ccc(N2CCC(c3ccccc3)=N2)cc1 (centres undefined)	procasp7 counter 72.4, proCasp3 act 31.1 | PC3 D3A act inactive | Procasp7 act inactive
C=CC[N+]1(CC#CCOC(c2ccccc2)c2ccccc2)CCOCC1	none
COc1cc(/C=C/C(=O)Nc2nc3ccc(S(=O)(=O)N(C)C)cc3s2)cc(OC)c1OC	procasp7 counter 35.1 | PC3 D3A act inactive | Procasp7 act inactive
Cc1cccc(C2=NN(c3ccccc3)[C@H](CO)[C@H]2c2ccc(Cl)cc2)c1	none (no result: Rce1 inh, PolyA inh, Bfl-1 A1 inh)
CCOc1ccc(NC(=O)c2ccc(NC(=O)c3cn4c5c(c(N6CCN(C)CC6)c(F)cc5c3=O)OCC4C)cc2)cc1 (centres undefined)	none
COc1ccccc1NC(=O)c1cnc(Nc2ccccc2OC)c2ccccc12	procasp7 counter 31 | PC3 D3A act inactive | Procasp7 act inactive
COc1ccc(O)c(/C=N/NC(=O)c2cc(=O)[nH]c3ccccc23)c1	none
C/C(=N\NC(=O)COc1ccc(C)cc1Br)c1cc([N+](=O)[O-])cs1	none
COc1ccc(CCNC(=O)CCOc2cc(C)ccc2C)cc1OC	none (no result: procasp7 counter, proCasp3 act)
O=C(Nc1nccs1)c1cc2c(s1)-c1ccccc1OC2	procasp7 counter 28, proCasp3 act 30 | PC3 D3A act inactive | Procasp7 act inactive
COc1ccc2sc(-c3ccc(N(C)C)cc3)c(C#CC(C)(C)O)c2c1	procasp7 counter 69.6, proCasp3 act 48.7 (no result: Rce1 inh, PolyA inh) | PC3 D3A act inactive | Procasp7 act inactive
COc1cc(C2C3=C(CC(C)(C)CC3=O)Nc3c2c(=O)[nH]c(=O)n3Cc2ccccc2)ccc1O (centres undefined)	none
Cc1cc(N/N=C/c2ccc(N(C)C)cc2)nc(NCc2ccccc2)n1	procasp7 counter 32.4, proCasp3 act 57.1 | PC3 D3A act inactive | Procasp7 act inactive

Source: PubChem BioAssay
